# Most compounds without a hit are left out; they make up all but 2% or so of the library.
# SR-BI DiI inh – inhibitors of SR-BI mediated HDL lipid uptake, primary screen, ldlA[mSR-BI] cells, fluorescence, single point; Scavenger receptor class B member 1 (Mus musculus), Q61009; ldlA[mSR-BI] CHO cells, DiI-HDL uptake fluorescence, 3 h; inhibition, % at 12.5 µM; hit rate 0.96% among 320,000; AID 488896, 2010;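 active = mean replicate inhibition of at least 70% and a set share of replicates each scoring 70 or more; inconclusive = meets just one of the two criteria; inactive = fails both criteria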
# SR-BI uptake up – activators of SR-BI mediated DiI-HDL uptake, primary screen, ldlA[mSR-BI] CHO cells, DiI fluorescence; 3 h; 100 = double the neutral-control signal; activation, % at 12.5 µM; hit rate 0.096% among 320,000; AID 504775, 2011;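 active = mean replicate activation of at least 60% and every replicate at or above 60%; inconclusive = mean or all-replicate condition met, but not both; inactive = mean below 60% and not all replicates reaching 60%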
#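 Assay system: LDL receptor-deficient CHO ldlA cells overexpressing murine SR-BI / Medium: BSA-supplemented, HEPES-buffered Ham's F12, pH 7.4 / Probe or stimulus: DiI-labelled HDL at 10 µg/mL final / Timing: compound with DiI-HDL co-incubation, 3 h at 37 °C / Technique: bottom-read cell fluorescence after medium removal, ex 550/em 595 nm / Measure: HDL uptake via cellular fluorescence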
# CDK5 inh – inhibitors of human CDK5/p35 kinase, primary screen, biochemical, single concentration; inhibition, % at 10 µM; Recombinant CDK5/p35, ADP-Glo luminescence, 60 min; Cyclin-dependent kinase 5 (Homo sapiens) + Cyclin-dependent kinase 5 activator 1 (Homo …; hit rate 0.01% among 330,000;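 active = highest replicate inhibition of at least 50% and at least 75% of replicates reaching 50%; inconclusive = only one of the two criteria met; inactive = both criteria failed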
# Target sequence (Q00535 whole entry, looked up): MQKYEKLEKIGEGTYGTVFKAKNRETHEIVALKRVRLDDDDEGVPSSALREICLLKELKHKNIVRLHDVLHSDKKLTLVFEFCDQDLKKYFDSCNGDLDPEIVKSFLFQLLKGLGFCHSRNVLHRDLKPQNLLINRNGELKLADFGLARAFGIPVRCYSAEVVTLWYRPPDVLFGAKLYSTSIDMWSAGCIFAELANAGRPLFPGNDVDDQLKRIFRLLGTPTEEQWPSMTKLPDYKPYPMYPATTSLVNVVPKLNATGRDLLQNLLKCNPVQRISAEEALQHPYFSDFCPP
# Target sequence (Q15078 whole entry, looked up): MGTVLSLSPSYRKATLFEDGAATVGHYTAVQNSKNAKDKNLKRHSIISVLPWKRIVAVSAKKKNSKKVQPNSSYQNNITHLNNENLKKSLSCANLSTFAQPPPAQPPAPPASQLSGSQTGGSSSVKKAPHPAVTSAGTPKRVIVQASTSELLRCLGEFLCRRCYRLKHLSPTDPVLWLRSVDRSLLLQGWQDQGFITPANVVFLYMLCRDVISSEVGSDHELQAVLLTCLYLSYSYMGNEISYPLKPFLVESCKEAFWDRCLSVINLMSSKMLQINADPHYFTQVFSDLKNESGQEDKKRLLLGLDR
# dFosB act – activators of delta FosB homodimer, primary screen, biochemical, fluorescence polarization, TAMRA-CDK5 oligo, single point; hit rate 0.99% among 340,000; purified delta FosB; percent of positive-control signal above neutral wells; Protein FosB (Mus musculus), P13346; activation, % at 25 µM; AID 493131, 2011;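 active = mean activation above about 17%, with every replicate also reaching it, limit read from the data, passing the limit was not always enough; inconclusive = only one of the two conditions met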
# A number is an active result; 0 = inactive; ? = inconclusive; - = no result given.
SMILES,SR-BI DiI inh,SR-BI uptake up,CDK5 inh,dFosB act
COC(=O)[C@@]1(Cc2ccc(OC)cc2)[C@H]2c3cc(C(=O)N4CCCC4)n(CCn4cc([N+](=O)[O-])nc4C)c3C[C@H]2CN1C(=O)c1ccccc1,0,0,0,0
O=C(O)c1ccccc1C(=O)NNc1cccc(Cl)n1,0,0,0,0
Cc1ccc(Nc2nc(N/N=C\c3ccc4c(c3)OCO4)nc(N3CCOCC3)n2)cc1,86,0,0,60
CCC(=O)Nc1ccc(Cl)c(NC(=S)NC(=O)c2ccco2)c1,96,0,0,0
CCOc1ccccc1NCc1cc(=O)oc2cc(C)c(O)cc12,73.6,0,0,0
N#Cc1ccc(C=NN2CCCCCC2)cc1,0,0,0,0
O=C(/C=C/NNC(=O)c1ccccc1)c1ccc(Br)cc1,118,0,0,0
COc1cc(N)c(Cl)cc1C(=O)N[C@H]1CCN(CCCOc2ccc(F)cc2)C[C@H]1OC,75.4,0,0,0
COc1ccc(Nc2nc(N(C)c3ccccc3)nc(N)c2[N+](=O)[O-])cc1,0,138,0,0
COc1ccc2oc(=O)c(-c3csc(Nc4ccc(O)cc4)n3)cc2c1,84,0,0,0
COc1ccc2nc3cc(Cl)ccc3c(Nc3ccc(O)c(CN4CCN(C)CC4)c3)c2c1,0,0,0,124
CCN(CC)S(=O)(=O)c1cc(NC(=O)CSc2nc3c(cc2C#N)C(=O)CC(C)(C)C3)ccc1C,72,0,0,0
Cc1cc(C(=O)Nc2nc3ccc(S(C)(=O)=O)cc3s2)c(C)o1,82,0,0,0
Cc1noc(C)c1COc1ccc(C(=O)Nc2nnc(CC(C)C)s2)cc1,82,0,0,0
Cc1ccc(-n2nc3c(N4CCC(C(=O)NCc5ccccc5C)CC4)nnc(C)c3c2C)cc1,0,0,0,28
Nc1ccc(Cn2ccc3c4c(N)nc(N)nc4ccc32)cc1,0,0,0,157.8
CN1C(=O)CSC1=Nc1cccc(Cl)c1,0,0,0,0
CCOC(=O)/C=C/C(=O)Nc1ccc(S(=O)(=O)Nc2nccs2)cc1,73,0,0,0
COc1ccccc1NS(=O)(=O)c1ccc(O)c(C(=O)OCC(=O)Nc2ccccc2F)c1,0,0,0,0
Cc1cc2oc(=O)cc(CNc3ccccc3F)c2cc1O,0,0,0,0
O=C1C2CC=CCC2C(=O)N1Cc1nnc(-c2ccccc2Br)o1 (stereo not drawn),0,0,0,0
COc1ccc(NC(=O)CN(C)C(=O)c2ccc3c(c2)S(=O)(=O)N=C2CCCCCN23)cc1,0,0,0,0
Cc1nc2ccc(N)cc2c(=O)n1Cc1ccc(Cl)cc1,0,0,0,0
CN(C)CCNC(=O)c1sc2nc(-c3ccccc3)cc(C(F)(F)F)c2c1N,-,-,0,19
COc1cc2c(cc1OC)CN(C(=O)C1CCN(S(=O)(=O)c3ccccc3F)CC1)CC2,0,0,0,0
SMILES,SR-BI DiI inh,SR-BI uptake up,CDK5 inh,dFosB act
O=C(N/N=C/c1cc(Cl)cc([N+](=O)[O-])c1O)c1ccc2c(c1)OCO2,124,0,0,0
COc1ccc(OCC(=O)Nc2cc(NC(=O)c3ccco3)ccc2OC)cc1,0,0,0,0
CCCCOc1ccc(C(=O)N2CCN(CC(=O)Nc3ccc(C)cc3)CC2)cc1OC,77.8,0,0,0
CCc1ccc(OCC(=O)Nc2ccc(S(=O)(=O)Nc3cc(C)on3)cc2)c(Br)c1,0,0,0,0
CN1/C(=C/C(=O)COC(=O)CN2C(=O)C3CC=CCC3C2=O)C(C)(C)c2ccccc21 (stereo not drawn),0,0,0,0
C=CCOC(=O)C1=C[C@@H](c2ccc(C(F)(F)F)cc2)C[C@@H](OCc2ccc(CO)cc2)O1,0,0,0,0
O=C(C=P(c1ccccc1)(c1ccccc1)c1ccccc1)c1ccccc1-c1ccccc1C(=O)C=P(c1ccccc1)(c1ccccc1)c1ccccc1,0,0,0,36
O=c1cc(-c2ccc(O)c(-c3c(O)cc(O)c4c(=O)cc(-c5ccc(O)cc5)oc34)c2)oc2cc(O)cc(O)c12,0,0,0,18.0
COc1ccc(C)cc1NC(=O)C1CCN(C(=O)C2CC(=O)N(c3ccc(C)cc3)C2)CC1 (stereo not drawn),89.3,0,0,0
COc1cc(C(=O)OC2CC3CCC2(C)C3(C)C)ccc1OC(C)=O (stereo not drawn),0,0,0,0
Cc1ccc(S(C)(=O)=O)cc1C(=O)Nc1cccc(S(=O)(=O)N2CCCCCC2)c1,80.5,0,0,0
N/C(=N\N=C\c1ccco1)SC1CC(=O)N(c2ccc(C(=O)O)cc2)C1=O (stereo not drawn),0,60,0,0
Cc1nn(CC(C)C)c(Cl)c1C(=O)N(C)CC(=O)Nc1c(Cl)cccc1Cl,0,0,0,0
CCCc1cc(C(=O)N2CCC(n3nccc3NC(=O)c3ccc(OC)cc3)CC2)no1,0,0,0,0
CCC1CN(C(=O)N2CCC(C(=O)NCc3ccc(OC)cc3OC)CC2)c2ccccc2O1 (stereo not drawn),0,0,0,0
CCOC(=O)c1[nH]c2ccc(OC)cc2c1NC(=S)N1CCN(c2ccc(F)cc2)CC1,0,0,0,0
CCOC(=O)C1CCCN(C(=S)NC(=O)c2cc(Br)ccc2Cl)C1 (stereo not drawn),0,0,0,0
CCOc1ccc(NC(=S)NNC(=S)Nc2cccc(C(F)(F)F)c2)cc1,93,0,0,0
Cc1cccc(NC(=O)CSc2nnc(CNC(=O)c3ccc(S(=O)(=O)N(C)C)cc3)n2-c2cccc(C)c2)c1,84.8,0,0,0
O=[N+]([O-])c1ccccc1CCc1cnc(Cl)s1,84.0,0,0,0
O=C(COC(=O)c1cc(S(=O)(=O)Nc2ccccc2Cl)ccc1O)Nc1ccc(F)c(F)c1F,0,0,0,24.7
CCCc1c(C(=O)N/N=C/c2ccc(OCc3ccccc3)c(OC)c2)nnn1-c1nonc1N,76,0,0,0
C[C@@H]1CCC(=O)N(CC[C@H](Oc2ccccc2)c2ccccc2)CC1,0,0,0,0
COc1cc2c(cc1NC(=O)CCCCCN1C(=O)CCC1=O)oc1ccccc12,85.2,0,0,0
O=C(N/N=C/c1cc2c(cc1Cl)OCO2)c1cccc(Br)c1,81,0,0,0
